Tb MetRS inh: T. brucei MetRS inhibitors, primary screen, biochemical, luminescence | methionyl-tRNA synthetase (Trypanosoma brucei brucei) | purified T. brucei MetRS, ATP depletion, Kinase-Glo luminescence | inhibition, % at 11.9 µM | actives 0.4% (n = 360,000) | AID 624268, 2012;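 active means inhibition above a per-plate cutoff of the control wells' mean inhibition plus 3 SD, cut at about 5.5% in these data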;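 further: 0% = DMSO wells median and 100% = median of wells with control inhibitor compound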
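Dosing: 11.9 µM compound single dose, 0.9% DMSO; Assay system: purified T. brucei MetRS enzyme; Measured by: Kinase-Glo luciferase luminescence reporting remaining unconsumed ATP; Schedule: 15 min plus 2 h at 25 °C.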
PLCg1 inh: PLC-gamma1 enzyme inhibitors, primary screen, biochemical, fluorescence, purified enzyme | inhibition, % at 12.2 µM | AID 720700, 2013 | fluorogenic substrate | actives 0.84% (n = 370,000) | 1-phosphatidylinositol 4,5-bisphosphate phosphodiesterase gamma-1 (Homo sapiens), P19174; in the data active means inhibition above about 9.5%
ADAM17 inh: ADAM17 inhibitors, primary screen, biochemical, QFRET; Disintegrin and metalloproteinase domain-containing protein 17 (Homo sapiens), P78536; recombinant ADAM17, EDANS/DABCYL FRET peptide cleavage; inhibition, % at 6.95 µM; actives 0.83% (n = 370,000);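 active means inhibition above the mean of compounds lying between control limits plus 3 SD, set per campaign, cut at about 8.5% in these data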;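 further: 0% = DMSO-only wells as the low control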
ADAM10 inh: human ADAM10 inhibitors, primary screen, biochemical, QFRET, HTS; inhibition, % at 7 µM; actives 0.62% (n = 370,000); Disintegrin and metalloproteinase domain-containing protein 10 (Homo sapiens), O14672; recombinant ADAM10, EDANS/DABCYL FRET peptide cleavage, 3 h; AID 720582, 2013;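 active means inhibition above a per-campaign cutoff equal to the mean of compounds falling between control-based bounds plus 3 SD, cut at about 20% in these data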;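 further: 0% = DMSO wells while the 100% control is not disclosed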
PLC-beta3 inh: human PLC-beta3 inhibitors, primary screen, biochemical, fluorescence | 1-phosphatidylinositol 4,5-bisphosphate phosphodiesterase beta-3 (Homo sapiens), Q01970 | Purified PLC-beta3, fluorogenic substrate | inhibition, % at 12.2 µM | actives 0.18% (n = 370,000) | AID 720704, 2013; in the data active means inhibition above about 11%;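 further: 0% = median of compound wells on plate and 100% = full blocker control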
ADAM10 ctr: ADAM10 inhibitors, counter-screen for ADAM17 exosite inhibitor project, biochemical, FRET, human ADAM10; AID 743256, 2014; actives 47% (n = 2,900); shares compounds with ADAM17 inh; inhibition, % at 6.95 µM; recombinant ADAM10, EDANS/DABCYL FRET peptide cleavage, 3 h;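 active means mean inhibition over the triplicate runs exceeds the activity threshold set in the earlier primary screen, cut at about 20% in these data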;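 further: 0% = DMSO wells and 100% = marimastat wells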
ADAM17 confirm: ADAM17 inhibitors, hit retest, confirmation, biochemical, QFRET peptide cleavage; shares compounds with ADAM17 inh; recombinant ADAM17, EDANS/DABCYL QFRET peptide cleavage; inhibition, % at 6.95 µM; actives 65% (n = 2,900); AID 743257, 2014;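 active means mean inhibition across replicates above the hit cutoff set in the primary screen, cut at about 8.5% in these data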;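 further: 0% = DMSO wells and 100% = marimastat wells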
Starred values were filed as active, the others as inactive; i = inactive; · = no result shown. Only some compounds are listed: those with a hit (about 2.3% of all), similar ones and a draw of the others.

SMILES	Tb MetRS inh	PLCg1 inh	ADAM17 inh	ADAM10 inh	PLC-beta3 inh	ADAM10 ctr	ADAM17 confirm
CCOc1ccc(NC(=O)COC(=O)c2ccc(S(=O)(=O)N3CCOCC3)cc2)cc1	0	6	-6	-11	-3	·	·
CC1(C(=O)Nc2cccc3cccnc23)CCN1Cc1ccccc1OC(F)F (stereo unspecified)	0	-3	-1	-9	-4	·	·
O=C(NCCn1cc(SCc2ccc(F)cc2)c2ccccc21)c1c(F)cccc1F	0	-2	9.3*	12	-2	41*	21*
Cc1ccc(SCc2cc(=O)c3c(=O)n(-c4ccccc4)[nH]c3[nH]2)cc1	-1	5	10*	2	-2	22*	14*
CCN(CC)S(=O)(=O)c1ccc(OC)c(NC(=O)c2ccc([N+](=O)[O-])cc2)c1	0	0	0	4	5	·	·
COc1ccc(-c2ccc(C(=O)NCc3ccco3)c3occc23)c(C)c1	0	-17	-18	-52	-26	·	·
Cc1ccc(N=C2NC(=O)/C(=C\c3ccsc3)S2)c(C)c1	0	-1	8.8*	11	-7	32*	20*
COc1cc(NC(=O)c2ccc(S(=O)(=O)N(C)c3ccccc3)cc2)cc(OC)c1	0	0	10*	15	0	30*	17*
CCN1C(=O)C(=O)N(CC(=O)NC(C)CCc2ccccc2)C1=O (stereo unspecified)	0	-4	0	-3	-2	·	·
CC(=O)c1ccc(NS(=O)(=O)c2cccc3cccnc23)cc1	0	1	-4	-9	5	·	·
C[C@H](O)[C@@H]1C(=O)N2CCc3c([nH]c4c(-c5ccccc5)cccc34)[C@@H]2C[C@@H]1N(C)C(=O)c1cc(Cl)cc(Cl)c1	·	-10	-14	-44	-14	·	·
O=C(N/N=C/c1ccco1)/C(=C/c1cccc([N+](=O)[O-])c1)NC(=O)c1ccccc1	0	0	0	-10	-1	·	·
CC(=O)c1ccc(N=c2scc(C)n2C(C)C)cc1	0	-50	-3	-3	-76	·	·
Cc1cc(-c2csc(NC(=O)c3cc4ccccc4o3)n2)c(C)n1C	-1	-82	11*	14	-100	16	7
CN(Cc1ccccc1)C(=O)c1cccc(NC(=O)Cc2ccc(NC(=O)C3CCCN(C(=O)CCc4ccccc4)C3)cc2)c1 (stereo unspecified)	0	-1	1	3	-2	·	·
O=C(COC(=O)/C=C/c1ccc(Cl)cc1)NC(=O)NCc1ccccc1	0	9	9.9*	-6	-5	26*	15*
O=C(c1ccc([N+](=O)[O-])cc1)N1CCN(Cc2ccccc2)CC1	0	-1	1	2	4	·	·
CCOC(=O)c1c(C)[nH]c(C)c1C(=O)CSc1nc2ccccc2c(=O)n1-c1ccc(Cl)cc1	0	-2	11*	15	-2	28*	19*
COc1cc(C)c(C(=O)Oc2cc(C)c(C(=O)O)c(O)c2C)c(O)c1C	2	4	11*	10	5	15	11*
CCCCC(CC)COC1(c2ccccc2)OC(=O)c2ccccc21 (stereo unspecified)	0	3	10*	3	3	-1	0
O=C(Nc1ccc(Cl)c(Cl)c1)C1CCCN(c2nnc(-n3cccc3)s2)C1 (stereo unspecified)	·	4	11*	16	2	30*	15*
O=C(C(=O)N1CCN(S(=O)(=O)c2ccccc2)CC1)c1cccc(C(F)(F)F)c1	·	2	3	7	-5	·	·
O=C(NCCc1ccccc1)c1ccc([N+](=O)[O-])cc1	0	4	7	2	2	·	·
CCn1c2c(c3cc(Br)ccc31)CCC/C2=N\O	1	6	9.5*	16	-2	0	6
C=CCC[C@@H](CCCCC)OC(=O)/C=C/[C@H](O)[C@@H](O)C[C@@H](O)CC=C	0	-1	3	1	4	·	·
SMILES	Tb MetRS inh	PLCg1 inh	ADAM17 inh	ADAM10 inh	PLC-beta3 inh	ADAM10 ctr	ADAM17 confirm
CCOc1ccc(NC(=O)COC(=O)c2cc(S(=O)(=O)N3CCCC3)ccc2C)cc1	0	8	9.4*	5	2	16	7
O=C(NCCCN1CCCC1=O)Nc1ccccc1Cl	-1	4	0	5	-3	·	·
COc1c(NC=O)c2c(c([N+](=O)[O-])c1OC)C(=O)OC2	0	5	8.8*	6	6	-6	-2
Cc1[nH]c2ccccc2c1CC(=O)Nc1ccc(Oc2cccnc2)cc1	·	-6	-1	-7	-7	·	·
CC(C)c1ccccc1NC(=O)C1CC(=O)N(C2CCCC2)C1 (stereo unspecified)	0	0	1	-7	-4	·	·
Cc1cccc(/C=N/n2c(-c3ccncc3)n[nH]c2=S)c1	-1	0	11*	10	8	12	4
COC(=O)CN1CCN(C(=O)c2csc3ccccc23)CC1	·	0	0	-2	-1	·	·
CCOC(=O)/C(=N\Nc1ccc(Cl)cc1)c1csc(Nc2ccccc2)n1	0	-4	3	14	-4	·	·
CC(C)N(c1ccccc1)c1ccc(NC(=O)COC(=O)CCN2C(=O)c3cccc([N+](=O)[O-])c3C2=O)cc1	0	4	8.7*	11	2	25*	15*
CC1CCN(CC(=O)N2c3ccccc3CC2C)CC1 (stereo unspecified)	0	0	-3	6	-2	·	·
Cc1cccc(C)c1NC(=O)C1(C)CSCC(=O)N1CCc1c[nH]c2ccccc12 (stereo unspecified)	0	3	11*	-5	5	1	4
Cc1ccn2c(=O)nc(SCC(=O)N3CCCC3)nc2c1	0	-5	-8	-24	-17	·	·
Cc1cc(N/N=C/c2c(O)ccc3ccccc23)nc(-c2ccccc2O)n1	-1	-9	9.2*	8	-9	-69	-9
CC(C)Oc1cc(NC(=O)CS(=O)CC(=O)N(C)C)c(Cl)cc1Cl (stereo unspecified)	0	5	-1	-4	3	·	·

High-throughput results deposited in PubChem by The Scripps Research Institute Molecular Screening Center.
